# This is a sample that favours compounds with a hit; in the whole collection about 5.8% have one here.
# IDH1 mut inh – inhibitors of IDH1 R132H reductase, primary screen, biochemical, plate reader, single point; AID 624101, 2012; 0.18% of 70,000 active; inhibition, % at 10 µM; diaphorase/resazurin fluorescence, 60 min; Isocitrate dehydrogenase [NADP] cytoplasmic (Homo sapiens), O75874; in the data active = inhibition above about 34%; inconclusive = no clear call, values can overlap the other calls; inactive = below about 11%;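 note: 0% = DMSO and 100% = no enzyme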
# Target sequence (O75874 whole entry R132H): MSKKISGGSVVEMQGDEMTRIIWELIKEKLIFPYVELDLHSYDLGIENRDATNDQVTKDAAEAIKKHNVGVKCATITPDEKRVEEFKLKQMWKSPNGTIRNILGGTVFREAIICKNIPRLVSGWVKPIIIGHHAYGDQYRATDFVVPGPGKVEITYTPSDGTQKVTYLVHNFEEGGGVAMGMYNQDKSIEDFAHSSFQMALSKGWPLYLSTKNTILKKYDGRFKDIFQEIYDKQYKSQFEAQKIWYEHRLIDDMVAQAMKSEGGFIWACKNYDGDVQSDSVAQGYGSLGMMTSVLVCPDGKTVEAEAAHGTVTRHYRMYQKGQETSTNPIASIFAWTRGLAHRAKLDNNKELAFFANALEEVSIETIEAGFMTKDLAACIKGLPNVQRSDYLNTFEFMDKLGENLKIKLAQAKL
# T cruzi growth-1 – T. cruzi intracellular proliferation inhibitors, primary screen, cell-based, beta-gal Tulahuen parasites, NIH3T3 host, luminescence; T. cruzi beta-gal in NIH3T3, GalScreen luminescence, 90 h; 5.9% of 77,000 active; inhibition, % at 8.34 µM; AID 624255, 2012;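 active = mean inhibition above about 93%, with at least 55% of replicates each passing it, limit read from the data, passing the limit was not always enough; inconclusive = only one of those two conditions holds; inactive = neither condition holds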
# Pf Dd2 inh – P. falciparum Dd2 growth inhibitors, primary screen, SYBR Green fluorescence, single dose replicates; activity change, % at 10 µM; 2.3% of 94,000 active; 72 h; stronger effect = lower value; in the data active = activity change below about -80%; inconclusive = no clear call, values can overlap the other calls
# GASC1 inh – inhibitors of GASC-1 (KDM4C) histone demethylase, primary screen, biochemical, single concentration HTS; GST-KDM4C 2-372, H3K9me3 peptide, LANCE TR-FRET; inhibition, % at 12.5 µM; 0.15% of 96,000 active; AID 720574, 2013;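 active = mean replicate inhibition above about 25%, with at least 55% of replicates also reaching it, limit read from the data, passing the limit was not always enough; inconclusive = only one of those two conditions met; inactive = neither condition met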
#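 System: N-terminal GST-fused human GASC-1 (KDM4C) fragment, residues 2-372; amount: enzyme final amount 10 nM; incubation: reaction 30 min RT, detection step 1 h RT; medium: HEPES buffer, pH 7.5, plus ascorbate; technique: LANCE TR-FRET, Eu antibody, ULight-streptavidin, EDTA, ex 340 nm, em 618/671 nm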
# T cruzi growth-2 – T. cruzi intracellular proliferation inhibitors, confirmation, cell-based, NIH3T3 host, beta-gal parasite, luminescence, cherry-pick. shares compounds with T cruzi growth-1. T. cruzi beta-gal in NIH3T3, GalScreen luminescence, 90 h. inhibition, % at 8.35 µM. 72% of 5,600 active;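 active = mean replicate inhibition above about 95% and at least 55% of replicates individually reaching it, limit read from the data; inconclusive = only one of the two criteria is met; inactive = neither criterion is met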
# T cruzi growth-3 – inhibitors of intracellular T. cruzi replication, confirmation, NIH3T3 host cells, beta-gal parasites, cherry-pick, set 2; shares compounds with T cruzi growth-1; T. cruzi beta-gal in NIH3T3, GalScreen luminescence, 90 h; inhibition, % at 2.09 µM; 21% of 5,600 active; AID 651740, 2012;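 active = mean inhibition above about 95%, with at least 55% of replicates also reaching it, limit read from the data; inconclusive = meets just one of the two conditions; inactive = meets neither condition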;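 note: plate controls were neutral control median for no effect and positive control median for full effect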
# NIH3T3 tox – cytotoxicity in mouse NIH/3T3 fibroblasts, confirmation, cytotoxicity control for T. cruzi proliferation inhibitor project, cell-based, cherry-pick, single point; cytotoxicity (signal decrease), % at 8.35 µM; 14% of 5,600 active; shares compounds with T cruzi growth-1; AID 651742, 2012; NIH/3T3 viability, CellTiter-Glo ATP luminescence, 90 h;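 active = mean signal decrease across replicates above about 35% based on untreated-well scatter, with enough replicates individually passing, limit read from the data; inconclusive = no rule stated though some were filed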;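 note: 0% = median of neutral control wells and 100% = median of positive control wells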
# NIH3T3 tox 2 – NIH/3T3 fibroblast cytotoxicity, confirmation, cytotoxicity control, cell-based, cherry-pick, single point, set 2; shares compounds with T cruzi growth-1; NIH/3T3 viability, CellTiter-Glo ATP luminescence, 90 h; inhibition, % at 24.9 µM; 56% of 5,600 active; AID 651744, 2012;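 active = mean loss of cell viability signal at or above a set limit, and enough replicates individually reaching it; inconclusive = meets only the mean limit or only the replicate share; inactive = meets neither condition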;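 note: 0% = median of neutral control wells and 100% = median of positive control wells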
# An asterisk follows results filed as active; ? = inconclusive; / = not tested or not shown.
SMILES,IDH1 mut inh,T cruzi growth-1,Pf Dd2 inh,GASC1 inh,T cruzi growth-2,T cruzi growth-3,NIH3T3 tox,NIH3T3 tox 2
C[C@H](CO)N1C[C@H](C)[C@H](CN(C)C(=O)NC2CCCCC2)OCCCC[C@H](C)Oc2ccc(N(C)C)cc2C1=O,/,111*,-52,10,52,20,-19,-37
O=C(C1CCCC1)N1[C@@H](CO)[C@@H](c2ccccc2)C12CN(Cc1cccc(Cl)c1)C2,/,/,-55,-1,/,/,/,/
C[C@H](CO)N1C[C@H](C)[C@H](CN(C)C(=O)Nc2ccc(C(F)(F)F)cc2)Oc2c(cccc2N(C)C)C1=O,0,96*,-11,1,91,17,3,11
C[C@@H]1CCCCO[C@@H](CN(C)Cc2ccc(C(F)(F)F)cc2)[C@@H](C)CN([C@@H](C)CO)C(=O)c2cc(NC(=O)c3ccncc3)ccc2O1,1,36,-6,-2,/,/,/,/
C[C@@H]1CN([C@@H](C)CO)C(=O)c2cc(NS(=O)(=O)c3ccc(F)cc3)ccc2O[C@H]1CN(C)Cc1ccc(-c2ccccc2)cc1,1,?,-4,-1,106*,83,8,103*
Cc1ccc(-c2ccc3c(c2)O[C@H](CN(C)C(=O)C2CCC2)[C@@H](C)CN([C@H](C)CO)S3(=O)=O)cc1,/,57,-44,-1,/,/,/,/
COc1ccc(CN(C)C[C@@H]2Oc3ccc(NS(=O)(=O)c4ccc(C)cc4)cc3CC(=O)N([C@H](C)CO)C[C@H]2C)cc1,0,110*,12,-4,114*,106*,6,1
C[C@@H]1CN([C@H](C)CO)C(=O)c2cc(NC(=O)Nc3ccc(F)cc3)ccc2O[C@@H](C)CCCCO[C@@H]1CN(C)Cc1ccc2c(c1)OCO2,/,88,?,-3,/,/,/,/
C[C@@H]1CN([C@@H](C)CO)C(=O)c2cccc(NC(=O)c3ccc(-c4nccs4)cc3)c2O[C@H]1CN(C)C(=O)Nc1ccc(C(F)(F)F)cc1,/,120*,-44,-2,87,82,24,70*
C[C@H](CO)N1C[C@H](C)[C@@H](CN(C)C(=O)Nc2ccccc2)OCCCC[C@H](C)Oc2ccc(NC(=O)CCCN(C)C)cc2C1=O,1,8,-13,2,/,/,/,/
CO[C@@H]1CN(C)C(=O)c2cc(NC(C)=O)ccc2OC[C@H](C)N(C(=O)CC2CC2)C[C@H]1C,0,-4,6,0,/,/,/,/
C[C@H]1CN([C@@H](C)CO)C(=O)c2cc(NC(=O)Nc3ccc(C(F)(F)F)cc3)ccc2O[C@@H]1CN(C)Cc1ccc(-c2ccccc2)cc1,/,113*,2,3,108*,40,3,104*
C[C@@H]1CCCCO[C@@H](CN(C)Cc2ccccc2)[C@@H](C)CN([C@H](C)CO)C(=O)c2cc(NC(=O)Nc3ccc(F)cc3)ccc2O1,/,101*,28,0,107*,56,12,14
C[C@@H]1CCCCO[C@H](CN(C)CC2CC2)[C@H](C)CN([C@@H](C)CO)C(=O)c2cc(NS(=O)(=O)c3ccc(F)cc3)ccc2O1,2,66,-61,-1,/,/,/,/
CCCNC(=O)[C@@H]1[C@@H](CO)[C@@H]2Cn3c(ccc(-c4cccc(OC)c4)c3=O)[C@H]1N2CCC,/,100*,5,0,52,11,7,14
CC(C)NC(=O)N1CCCCN2[C@H](C1)[C@H](c1ccc(C#Cc3ccccc3)cc1)[C@@H]2CO,/,82,13,-1,/,/,/,/
CO[C@@H]1CN(C)C(=O)c2ccc(NC(=O)C3CCCC3)cc2OC[C@@H](C)N(CC2CC2)C[C@@H]1C,0,/,/,1,/,/,/,/
COc1ccc(NC(=O)Nc2ccc3c(c2)CC(=O)N([C@H](C)CO)C[C@H](C)[C@@H](CN(C)Cc2ccc(-c4ccccc4)cc2)O3)cc1,0,22,-78,-2,/,/,/,/
CCn1c(SCc2nc(-c3ccc(Br)cc3)no2)nnc1-c1c[nH]c2ccccc12,5,/,/,/,/,/,/,/
C[C@H](CO)N1C[C@H](C)[C@@H](CN(C)S(=O)(=O)c2ccc(F)cc2)Oc2ncc(/C=C/c3ccccc3)cc2C1=O,/,85*,-66,-3,103*,49,-1,-1
Cc1ccc(-c2ccc3c(c2)O[C@@H](CN(C)Cc2ccccc2)[C@H](C)CN([C@@H](C)CO)S3(=O)=O)cc1,3,116*,-54,3,99*,104*,37*,104*
Cc1ccc(S(=O)(=O)Nc2ccc3c(c2)C(=O)N([C@@H](C)CO)C[C@H](C)[C@H](CN(C)Cc2ccc(C(F)(F)F)cc2)O3)cc1,0,99*,-6,0,103*,100*,10,99*
CCCNC(=O)N1[C@H](CO)[C@@H](c2ccccc2)[C@H]1CNC(=O)c1ccccc1,/,48,12,-6,/,/,/,/
O=C(C[C@H]1CC[C@@H]2[C@H](COC[C@@H](O)CN2C(=O)Nc2ccc(Cl)c(Cl)c2)O1)NCc1ccncc1,/,111*,4,-3,69,1,-1,10
CC(C)CC#Cc1ccc2c(c1)O[C@H](CN(C)Cc1cncnc1)[C@@H](C)CN([C@H](C)CO)S2(=O)=O,-3,103*,-32,2,94,106*,47*,61*
COc1ccc(-c2ccc([C@H]3[C@@H](C#N)N(C(=O)NC4CCCCC4)[C@H]3CO)cc2)cc1,/,102*,-49,-3,97*,35,34,35*
COc1ccc(NC(=O)N(C)C[C@H]2OCCCC[C@@H](C)Oc3ccc(NC(=O)Nc4ccc(C(F)(F)F)cc4)cc3C(=O)N([C@@H](C)CO)C[C@H]2C)cc1,/,109*,-62,0,105*,113*,10,6
CC(C)CC#Cc1ccc2c(c1)O[C@H](CN(C)Cc1cncnc1)[C@@H](C)CN([C@@H](C)CO)S2(=O)=O,-1,111*,-31,1,101*,101*,?,98*
COc1ccccc1-c1ccc2c(c1)O[C@H](CN(C)CC1CCOCC1)[C@H](C)CN([C@@H](C)CO)S2(=O)=O,/,/,-1,1,/,/,/,/
